According to ChEMBL document CHEMBL4028897 (J Med Chem, 2017):
Active and inactive are the calls of the source. The rule behind the calls is not given here.

Assays:
D(2) dopamine receptor = D(2) dopamine receptor (Homo sapiens, UniProt P14416); assay: Displacement of [125I]ABN from human dopamine D2 long receptor expressed in HEK293 cell membranes after 60 mins by scintillation counting method
In short: (§1)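 Nonspecific binding defined with 20 μM (+)-butaclamol. Inhibitor spanned 5 log units, two concentrations per decade, in triplicate. Stopped with ice-cold Tris/NaCl wash and glass-fiber filtration.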

D(3) dopamine receptor [1] = molecular target: T1, D(3) dopamine receptor (Homo sapiens, UniProt P35462); assay: Agonist activity at human ProLink-tagged dopamine D3 receptor expressed in human U2OS cells assessed as induction of EA-tagged beta-arrestin binding at 10 times Ki after 90 mins by chemoluminescence assay; type: cell-based
D(3) dopamine receptor [2] = molecular target: T1, D(3) dopamine receptor; assay: Displacement of [125I]ABN from human dopamine D3 receptor expressed in HEK293 cell membranes after 60 mins by scintillation counting method
Homo sapiens = species on record: Homo sapiens; assay: Selectivity ratio of Ki for human dopamine D2 long receptor to Ki for human dopamine D3 receptor; in short: as §1
D(3) dopamine receptor [3] = molecular target: T1, D(3) dopamine receptor; assay: Agonist activity at human dopamine D3 receptor expressed in human U2OS cells assessed as inhibition of forskolin-dependent stimulation of adenylyl cyclase at 10 times Ki; type: functional, cell-based
D(3) dopamine receptor [4] = molecular target: T1, D(3) dopamine receptor; assay: Partial agonist activity at human dopamine D3 receptor expressed in human U2OS cells assessed as inhibition of forskolin-dependent stimulation of adenylyl cyclase at 10 times Ki; type: functional, cell-based
[5] = molecular target: T2, 5-hydroxytryptamine receptor 1A (Homo sapiens, UniProt P08908); assay: Displacement of [3H]8-OH-DPAT from human 5-HT1A receptor expressed in CHO-K1 cell membranes after 60 mins by scintillation counting method
T2 sequence (P08908 whole entry): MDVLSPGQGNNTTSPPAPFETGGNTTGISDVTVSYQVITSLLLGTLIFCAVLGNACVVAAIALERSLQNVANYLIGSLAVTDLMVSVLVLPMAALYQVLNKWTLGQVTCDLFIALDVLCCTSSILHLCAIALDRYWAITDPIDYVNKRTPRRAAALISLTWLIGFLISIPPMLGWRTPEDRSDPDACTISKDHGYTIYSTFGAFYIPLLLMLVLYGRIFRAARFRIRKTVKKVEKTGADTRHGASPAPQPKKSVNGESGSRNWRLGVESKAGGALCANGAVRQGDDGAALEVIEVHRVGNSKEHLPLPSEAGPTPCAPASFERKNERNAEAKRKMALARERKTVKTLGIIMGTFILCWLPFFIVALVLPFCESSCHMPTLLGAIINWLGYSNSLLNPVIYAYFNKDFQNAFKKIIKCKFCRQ
In short: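 CHO-K1 membranes expressing human 5-HT1AR in 50 mM Tris-HCl, 10 mM MgSO4, 0.5 mM EDTA, 0.1% ascorbic acid, pH 7.4. […] Nonspecific binding with 10 μM metergoline. Competitor over 5 log units, two per decade, in triplicate. Ice-cold 10 mM Tris-HCl (pH 7.4) wash, glass-fiber filtration.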

[6] = molecular target: T3, 5-hydroxytryptamine receptor 2C (Homo sapiens) (UniProt P28335); assay: Binding affinity to 5-HT2C receptor (unknown origin)
T3 sequence (whole entry): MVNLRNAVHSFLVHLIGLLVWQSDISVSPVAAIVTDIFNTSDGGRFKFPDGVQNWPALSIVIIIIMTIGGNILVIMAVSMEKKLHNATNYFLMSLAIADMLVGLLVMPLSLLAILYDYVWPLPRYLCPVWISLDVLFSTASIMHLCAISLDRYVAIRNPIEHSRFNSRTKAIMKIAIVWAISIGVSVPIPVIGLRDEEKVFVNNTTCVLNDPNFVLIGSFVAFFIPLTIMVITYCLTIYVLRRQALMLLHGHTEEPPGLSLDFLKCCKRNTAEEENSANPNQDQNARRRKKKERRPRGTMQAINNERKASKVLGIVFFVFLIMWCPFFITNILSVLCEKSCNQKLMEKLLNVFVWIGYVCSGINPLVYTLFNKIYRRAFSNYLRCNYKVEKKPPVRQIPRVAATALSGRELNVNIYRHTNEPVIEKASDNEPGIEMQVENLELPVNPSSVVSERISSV

[7] = molecular target: 5-hydroxytryptamine receptor 2A (Homo sapiens) (UniProt P28223); assay: Binding affinity to 5-HT2A receptor (unknown origin)
5-hydroxytryptamine receptor 2A (Homo sapiens), sequence (P28223 whole entry): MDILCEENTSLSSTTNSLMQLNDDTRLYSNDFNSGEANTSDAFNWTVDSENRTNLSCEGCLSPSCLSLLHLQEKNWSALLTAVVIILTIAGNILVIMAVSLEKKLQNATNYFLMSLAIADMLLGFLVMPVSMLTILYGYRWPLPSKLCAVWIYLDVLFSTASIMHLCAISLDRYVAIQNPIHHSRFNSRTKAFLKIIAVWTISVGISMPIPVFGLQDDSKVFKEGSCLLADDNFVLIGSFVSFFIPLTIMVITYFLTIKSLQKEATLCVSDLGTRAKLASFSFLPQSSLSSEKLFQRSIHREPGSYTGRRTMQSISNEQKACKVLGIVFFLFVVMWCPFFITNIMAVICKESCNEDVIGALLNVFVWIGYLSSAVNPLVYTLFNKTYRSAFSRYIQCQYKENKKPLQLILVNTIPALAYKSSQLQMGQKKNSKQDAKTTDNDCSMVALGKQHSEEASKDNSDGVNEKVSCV

D(2) dopamine receptor, sequence (P14416 whole entry): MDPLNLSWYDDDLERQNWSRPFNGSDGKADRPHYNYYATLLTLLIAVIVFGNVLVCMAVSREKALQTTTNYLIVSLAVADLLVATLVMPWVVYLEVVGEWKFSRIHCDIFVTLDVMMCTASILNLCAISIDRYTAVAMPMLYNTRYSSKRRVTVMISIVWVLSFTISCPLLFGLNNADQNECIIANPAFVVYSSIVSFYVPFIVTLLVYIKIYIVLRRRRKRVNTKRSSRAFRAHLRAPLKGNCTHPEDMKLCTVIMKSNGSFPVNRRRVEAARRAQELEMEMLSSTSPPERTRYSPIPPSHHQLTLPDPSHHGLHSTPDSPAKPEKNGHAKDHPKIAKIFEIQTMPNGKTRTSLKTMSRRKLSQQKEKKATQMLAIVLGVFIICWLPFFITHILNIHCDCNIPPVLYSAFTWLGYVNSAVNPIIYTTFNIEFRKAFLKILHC
T1 sequence (P35462 whole entry): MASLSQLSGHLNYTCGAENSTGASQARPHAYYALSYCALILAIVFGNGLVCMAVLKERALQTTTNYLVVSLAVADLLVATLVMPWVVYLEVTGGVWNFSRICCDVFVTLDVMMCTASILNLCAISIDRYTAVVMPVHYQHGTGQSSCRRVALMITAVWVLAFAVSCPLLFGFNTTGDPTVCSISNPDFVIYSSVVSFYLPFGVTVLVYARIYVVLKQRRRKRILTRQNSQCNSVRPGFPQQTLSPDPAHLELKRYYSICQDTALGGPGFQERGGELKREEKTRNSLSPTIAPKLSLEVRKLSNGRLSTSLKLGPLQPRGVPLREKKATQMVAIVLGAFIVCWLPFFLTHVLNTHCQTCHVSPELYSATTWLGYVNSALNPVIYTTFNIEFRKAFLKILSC

Compound	Ki (D(2) dopamine receptor) [nM]	Activity (D(3) dopamine receptor [1])	Ki (D(3) dopamine receptor [2]) [nM]	Ratio Ki (Homo sapiens)	Activity (D(3) dopamine receptor [3])	Activity (D(3) dopamine receptor [4])	Ki [5] [nM]	Activity [6]	Activity [7]
COc1ccccc1N1CCC2(CCN(CCCSc3nnc(-c4ccccc4)n3C)C2)C1 (racemic)	6370	inactive	24.2	264	inactive	–	–	–	–
COc1ccccc1N1CCC2(CCN(CCCSc3nnc(-c4ccccc4)n3C)CC2)CC1	10900	–	12	–	–	Active	931	Active	Active
Cn1c(SCCCN2CCC3(CC2)CCN(c2ccccn2)CC3)nnc1-c1ccccc1	83700	–	871	96.1	–	–	–	–	–
COc1ccccc1N1CC2(CCN(CCCSc3nnc(-c4ccccc4)n3C)CC2)C1	37600	–	235	160	–	–	–	–	–
COc1ccccc1N1CCC12CN(CCCSc1nnc(-c3ccccc3)n1C)C2	115000	–	4790	24	–	–	–	–	–
COc1ccccc1N1CCN(CCCSc2nnc(-c3ccccc3)n2C)CC1	260	–	6.5	–	–	–	0.22	–	–
Cn1c(SCCCN2CCC3(CC2)CCN(c2cccc(Cl)c2Cl)CC3)nnc1-c1ccccc1	7500	–	82.4	91	–	–	–	–	–
Cn1c(SCCCN2CCC3(CC2)CCN(c2ccc(F)cc2)CC3)nnc1-c1ccccc1	9790	inactive	25.6	383	inactive	–	587	Active	Active
COc1ccccc1N1CCC12CCN(CCCSc1nnc(-c3ccccc3)n1C)CC2	29300	–	169	173	–	–	–	–	–
COc1ccccc1N1CC2(CN(CCCSc3nnc(-c4ccccc4)n3C)C2)C1	21200	–	833	25.5	–	–	–	–	–
COc1ccc(N2CCC3(CCN(CCCSc4nnc(-c5ccccc5)n4C)CC3)CC2)cc1	105000	–	97.7	1070	–	–	–	–	–
Cn1c(SCCCN2CC3(CCN3c3ccc(F)cc3)C2)nnc1-c1ccccc1	> 110000	–	18200	> 6	–	–	–	–	–
COc1ccccc1N1CCC2(CN(CCCSc3nnc(-c4ccccc4)n3C)C2)C1	60200	–	192	313	–	–	–	–	–
Cn1c(SCCCN2CCC3(CC2)CCN(c2cccc(C#N)c2)CC3)nnc1-c1ccccc1	57100	–	438	130	–	–	–	–	–
COc1ccccc1N1CCC2(CCN(CCCSc3nnc(-c4ccccc4)n3C)CC2)C1	6170	inactive	19.6	–	inactive	–	724	Active	Active
